High-throughput results as filed in PubChem.
VIM-2 inhibitor: blocks Pseudomonas aeruginosa VIM-2 metallo-beta-lactamase; purified VIM-2, nitrocefin hydrolysis, epi-absorbance fluorescence; inhibition, % at 5.6 µM; 290,000 compounds, 0.89% hits; AID 1527;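 active = inhibition above the mean of all tested compounds plus 3 SD, cutoff set per screening run, cut at about 7.5% in these data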;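 also: red hydrolysis product quenches plate fluorescence so inhibitors raise well fluorescence; 0% = enzyme with DMSO and 100% = DMSO without enzyme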
sPLA2-III inh: Inhibits HGIII-sPLA2 liposome hydrolysis, primary screen | inhibition, % at 12.2 µM | AID 743126 | 370,000 compounds, 0.56% hits | QFRET BODIPY PC-A2 liposome hydrolysis, fluorescence | Q9NZ20;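 active = inhibition above mean plus 3 SD of compounds lying within the high and low control bounds, cut at about 19% in these data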;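 also: 0% = median of test compound wells and 100% = no enzyme DMSO wells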
Target sequence (Q9NZ20 whole entry, looked up): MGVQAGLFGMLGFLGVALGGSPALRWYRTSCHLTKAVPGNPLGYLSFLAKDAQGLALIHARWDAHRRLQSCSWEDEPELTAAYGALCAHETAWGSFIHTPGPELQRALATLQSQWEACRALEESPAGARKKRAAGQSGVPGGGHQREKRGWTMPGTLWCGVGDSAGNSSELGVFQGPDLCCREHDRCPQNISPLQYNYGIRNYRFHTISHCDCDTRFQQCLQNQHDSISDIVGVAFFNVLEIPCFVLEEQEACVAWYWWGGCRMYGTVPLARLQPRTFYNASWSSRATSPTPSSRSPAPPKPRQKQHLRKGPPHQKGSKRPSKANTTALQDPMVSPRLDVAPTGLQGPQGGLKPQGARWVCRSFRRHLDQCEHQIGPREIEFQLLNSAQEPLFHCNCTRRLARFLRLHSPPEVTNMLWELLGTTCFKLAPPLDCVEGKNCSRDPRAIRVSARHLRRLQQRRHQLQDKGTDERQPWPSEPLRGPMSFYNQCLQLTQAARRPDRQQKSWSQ
IMP-1 inhibitor: blocks Pseudomonas aeruginosa IMP-1 metallo-beta-lactamase; purified IMP-1, nitrocefin hydrolysis, epi-absorbance fluorescence; 290,000 compounds, 0.45% hits; AID 1556; inhibition, % at 5.6 µM;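 active = inhibition above the mean plus 3 SD of all compounds in the same screening run, cut at about 4.5% in these data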;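 also: 0% = IMP-1 with DMSO and 100% = DMSO wells lacking enzyme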
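System: Purified IMP-1 | Read-out basis: Percent enzyme inhibition | Controls: IMP-1 with DMSO as 0%, enzyme-free DMSO as 100% | Replicates: One well per compound | Doses: 5.6 µM nominal single concentration | Detection: Epi-absorbance fluorescence, 480 nm excitation, 530 nm emission | Incubation: 25 °C, 15 min preincubation, 25 min reaction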
PfM18AAP inh-1: PfM18AAP enzyme inhibition; recombinant PfM18AAP, H-Glu-NHMec fluorogenic cleavage; inhibition, % at 7.35 µM; 290,000 compounds, 1.2% hits; AID 1822;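 active = inhibition above the campaign mean inhibition over all tested compounds plus 3 SD, cut at about 28% in these data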;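 also: 0% = plate median of test compound wells and 100% = 2 mM ZnCl2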
PfM18AAP inh-2: confirmation of Plasmodium falciparum M18 aspartyl aminopeptidase inhibitors | recombinant PfM18AAP, H-Glu-NHMec fluorogenic cleavage | 2,400 compounds, 28% hits | shares compounds with PfM18AAP inh-1 | inhibition, % at 7.35 µM;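 active = mean inhibition over replicate wells above the hit cutoff set for the earlier primary screen, cut at about 29% in these data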;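 also: 0% = median of test compound wells and 100% = 2 mM ZnCl2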
CTSL1 confirm: counter-screen for PFM18AAP inhibitors: confirmation of human cathepsin L inhibitors; inhibition, % at 5.96 µM; shares compounds with PfM18AAP inh-1; purified cathepsin L1, Z-Leu-Arg-MCA fluorescence; AID 2178; 2,400 tested, under 10 active;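 active = average inhibition across replicates above the hit cutoff set in the earlier primary screen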;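 also: 0% = median of test compound wells and 100% = Z-Phe-Ala-diazomethylketone 1 µM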
* marks the source's active call; other numbers are inactive results. Only some compounds are listed: those with a hit (about 2.4% of all), similar ones and a draw of the others.

Results for CCC(=O)NNc1nc2c(C)cccc2s1 ?
VIM-2 inhibitor: -3.8; sPLA2-III inh: 3.2; IMP-1 inhibitor: -1.8; PfM18AAP inh-1: 47.8*; PfM18AAP inh-2: 22.8; CTSL1 confirm: -4.1

What do the screens show for `CC1CCCC(C)N1/N=C/c1ccc(O)c(O)c1` (centres undefined)?
VIM-2 inhibitor: -3.5; sPLA2-III inh: -0.1; IMP-1 inhibitor: -3.5; PfM18AAP inh-1: 64.1*; PfM18AAP inh-2: 46.4*; CTSL1 confirm: 0.7

Results for COc1ccc(N=C(N)NC(=O)OCc2ccccc2)cc1 ?
sPLA2-III inh: 4.6

What do the screens show for `CN(C)/N=C/C=C1\CCC/C(=C\c2ccc(F)c(F)c2)C1=O`?
VIM-2 inhibitor: -2.0; sPLA2-III inh: 8.3; IMP-1 inhibitor: -1.2; PfM18AAP inh-1: 37.8*; PfM18AAP inh-2: 25.7; CTSL1 confirm: 4.2

What do the screens show for `COC(=O)C1CN(Cc2ccc(OC)cc2)CCS(=O)(=O)N1Cc1ccc(C)cc1` (centres undefined)?
sPLA2-III inh: -4.7

How did COc1cccc(Nc2nc(C(N)Cc3ccccc3)cs2)n1 (centres undefined) do in these assays?
sPLA2-III inh: 7.0

Results for Cc1cccc(Nc2nc3c(s2)CCCC3)c1 ?
VIM-2 inhibitor: -3.8; sPLA2-III inh: 9.7; IMP-1 inhibitor: -1.1; PfM18AAP inh-1: 32.2*; PfM18AAP inh-2: -8.9; CTSL1 confirm: -0.9

What do the screens show for `CCC(C)NCCOCCOc1ccc(C)cc1Br` (centres undefined)?
VIM-2 inhibitor: -0.9; sPLA2-III inh: -0.5; IMP-1 inhibitor: -4.1; PfM18AAP inh-1: 32.0*; PfM18AAP inh-2: -26.5; CTSL1 confirm: -0.5

Results for N#Cc1c(Cl)nc2c(c1C#N)CCCC2 ?
VIM-2 inhibitor: -1.6; sPLA2-III inh: 2.5; IMP-1 inhibitor: -1.9; PfM18AAP inh-1: -1.2

Results for NC(=O)c1sc2nc3c(c(-c4ccco4)c2c1N)CCC3 ?
VIM-2 inhibitor: 1.3; sPLA2-III inh: 4.7; IMP-1 inhibitor: 1.9; PfM18AAP inh-1: 32.5*; PfM18AAP inh-2: -26.5; CTSL1 confirm: -5.5

What do the screens show for `CCN1CCN(C(=S)c2ccc(Cl)c(Cl)c2)CC1`?
VIM-2 inhibitor: -1.8; sPLA2-III inh: 10.3; IMP-1 inhibitor: -2.6; PfM18AAP inh-1: 45.0*; PfM18AAP inh-2: 5.6; CTSL1 confirm: -0.3

What do the screens show for `O=c1c2c([N+](=O)[O-])cc([N+](=O)[O-])cc2sn1Cc1ccccc1`?
VIM-2 inhibitor: 4.0; sPLA2-III inh: 4.8; IMP-1 inhibitor: -2.1; PfM18AAP inh-1: 79.0*; PfM18AAP inh-2: 71.7*; CTSL1 confirm: 1.7

What do the screens show for `Oc1cc(O)c2c(c1)O[C@H](c1ccc(O)c(O)c1)[C@H](O)C2`?
VIM-2 inhibitor: -1.7; sPLA2-III inh: -3.6; IMP-1 inhibitor: -0.8; PfM18AAP inh-1: 81.1*; PfM18AAP inh-2: 66.1*; CTSL1 confirm: 1.4

How did COC(=O)[C@]12C[C@H](CC(=O)NCC3CCCCC3)C(=O)N(CCc3ccc(OC)c(OC)c3)C1=C[C@H](C(C)(C)C)O[C@@H]2C do in these assays?
sPLA2-III inh: -9.1

How did COc1ccc(S(=O)(=O)N2CCN(CC(=O)c3ccc(O)c(O)c3)CC2)cc1 do in these assays?
VIM-2 inhibitor: 4.0; sPLA2-III inh: 3.8; IMP-1 inhibitor: -3.9; PfM18AAP inh-1: 71.6*; PfM18AAP inh-2: 40.6*; CTSL1 confirm: 0.0

Results for Nc1c(C(=O)NCC(O)c2ccccc2)cnn1-c1ccccc1 (centres undefined) ?
sPLA2-III inh: 2.5

Results for C=CCCC1(CCC)C(=O)/C(=C(\O)c2ccccc2)C(=O)C(CCC)=C1OC (centres undefined) ?
sPLA2-III inh: 3.0

What do the screens show for `CN(C)c1ccc(/C=C2\C(=N)N3N=C(CC(=O)N4CCCC4)SC3=NC2=O)cc1Br`?
VIM-2 inhibitor: -2.1; sPLA2-III inh: -11.4; IMP-1 inhibitor: -1.4; PfM18AAP inh-1: 3.9

What do the screens show for `O=C(CN(c1ccccc1)S(=O)(=O)c1ccc(Cl)cc1)Nc1cccnc1`?
VIM-2 inhibitor: -0.5; sPLA2-III inh: -4.3; IMP-1 inhibitor: -0.8; PfM18AAP inh-1: -1.0

Results for S=C(NCCc1ccccc1)Nc1c(Cl)cccc1Cl ?
VIM-2 inhibitor: -3.7; sPLA2-III inh: 10.2; IMP-1 inhibitor: -3.8; PfM18AAP inh-1: 40.7*; PfM18AAP inh-2: -3.6; CTSL1 confirm: -5.2
